In ChEMBL document CHEMBL4680257, “Discovery of novel NF-кB inhibitor based on scaffold hopping: 1,4,5,6,7,8-hexahydropyrido[4,3-d]pyrimidine” (Eur J Med Chem, 2020):

How the values were obtained:
HepG2 = experiment: Cytotoxicity against human HepG2 cells assessed as reduction in cell viability incubated for 24 hrs by MTT assay; format: functional, cell-based; settings: HepG2, 24 h
Method in brief: (§1)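 Cells kept at 37 °C in 5% CO₂. HepG2 grown in DMEM with 10% serum; HHL-5, LO2 and SMMC-7721 in 1640 medium with 10% serum. Seeded, grown 24 h, then exposed 24 h to 10, 5, 2.5, 1.25, 0.625 and 0.3125 µg/mL. MTT (5 mg/mL) added for 4 h at 37 °C; formazan dissolved in DMSO, OD read at 570 nm. IC50 averaged from three replicates.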

SMMC-7721 = experiment: Cytotoxicity against human SMMC-7721 cells assessed as reduction in cell viability incubated for 24 hrs by MTT assay; format: functional, cell-based; settings: SMMC-7721, 24 h; method in brief: as §1
[1] = Cytotoxicity against human HHL-5 cells assessed as reduction in cell viability incubated for 24 hrs by MTT assay; format: cell-based; settings: HHL-5, 24 h; method in brief: as §1
L02 = experiment: Cytotoxicity against human L02 cells assessed as reduction in cell viability incubated for 24 hrs by MTT assay; format: cell-based; settings: L02, 24 h; method in brief: as §1
RAW264.7 [2] = experiment: Cytotoxicity against mouse RAW264.7 cells assessed as reduction in cell viability at 5 uM incubated for 24 hrs by MTT assay; format: cell-based; settings: raw264.7, 24 h
RAW264.7 [3] = experiment: Antiinflammatory activity against mouse RAW264.7 cells assessed as LPS-induced TNF-alpha at 5 uM pretreated for 2 hrs followed by LPS stimulation and measured after 22 hrs by ELISA (reference value: 0 %); format: functional; settings: time 24 hrs
RAW264.7 [4] = experiment: Antiinflammatory activity against mouse RAW264.7 cells assessed as LPS-induced IL-6 at 5 uM pretreated for 2 hrs followed by LPS stimulation and measured after 22 hrs by ELISA relative to control (reference value: 0 %); format: functional; settings: time 24 hrs

| SMILES | IC50 (HepG2) [µM] | IC50 (SMMC-7721) [µM] | IC50 [1] [µM] | IC50 (L02) [µM] | Activity (RAW264.7 [2]) | inhibition at 5 µM (RAW264.7 [3]) [%] | inhibition at 5 µM (RAW264.7 [4]) [%] |
| --- | --- | --- | --- | --- | --- | --- | --- |
| Cl.NC1=NC(c2cccc(F)c2)C2=C(N1)/C(=C/c1cccc(F)c1)CN(S(=O)(=O)c1ccc(Br)cc1)C2 (centres undefined) | 10.6 | 6.3 | 13 | 10.1 | Non-Toxic | 69.3 | 71 |
| Cc1ccc(S(=O)(=O)N2C/C(=C\c3cccc(F)c3)C(=O)/C(=C/c3cccc(F)c3)C2)cc1 | 3.5 | 18.1 | 11.2 | 15.7 | Non-Toxic |  |  |
| Cl.NC1=NC(c2ccc(F)cc2)C2=C(N1)/C(=C/c1ccc(F)cc1)CN(S(=O)(=O)c1ccc(Br)cc1)C2 (centres undefined) | 5.6 | 12.2 | 18.3 | 18.3 | Non-Toxic | 58.1 | 64.3 |
| CC(=O)Nc1ccc(S(=O)(=O)N2CC3=C(NC(N)=NC3c3ccc(F)cc3)/C(=C/c3ccc(F)cc3)C2)cc1.Cl (centres undefined) | 7.4 | 6.2 | 32.2 | 20.3 | Non-Toxic | 40.1 | 54.2 |
| O=C1/C(=C/c2ccc(F)cc2)CN(S(=O)(=O)c2ccc(Br)cc2)C/C1=C\c1ccc(F)cc1 | 8 | 11.5 | 17.1 | 16.4 | Non-Toxic |  |  |
| O=C1/C(=C/c2ccc(F)cc2)CN(S(=O)(=O)c2ccc(F)cc2)C/C1=C\c1ccc(F)cc1 | 8.1 | 14.7 | 11.7 | 14.8 | Non-Toxic |  |  |
| Cl.N#Cc1ccc(S(=O)(=O)N2CC3=C(NC(N)=NC3c3cccc(F)c3)/C(=C/c3cccc(F)c3)C2)cc1 (centres undefined) | 3.5 | 4.2 | 18.9 | 17.2 | Non-Toxic | 74.5 | 73 |
| Cc1ccc(S(=O)(=O)N2C/C(=C\c3ccc(F)cc3)C(=O)/C(=C/c3ccc(F)cc3)C2)cc1 | 4.5 | 5 | 6 | 14 | Non-Toxic |  |  |
| Cl.NC1=NC(c2ccccc2F)C2=C(N1)/C(=C/c1ccccc1F)CN(S(=O)(=O)c1ccc(F)cc1)C2 (centres undefined) | 12.1 | 10 | 12 | 16.5 | Non-Toxic | 78.6 | 79.5 |
| O=C1/C(=C/c2ccccc2F)CN(S(=O)(=O)c2ccc(F)cc2)C/C1=C\c1ccccc1F | 8 | 7.7 | 14.5 | 17.5 | Non-Toxic |  |  |
| Cl.N#Cc1ccc(S(=O)(=O)N2CC3=C(NC(N)=NC3c3ccccc3F)/C(=C/c3ccccc3F)C2)cc1 (centres undefined) | 11.7 | 19 | 29 | 12 | Non-Toxic | 62.9 | 71.2 |
| CC(=O)Nc1ccc(S(=O)(=O)N2CC3=C(NC(N)=NC3c3cccc(F)c3)/C(=C/c3cccc(F)c3)C2)cc1.Cl (centres undefined) | 22.9 | 6.5 | 10.7 | 15 | Non-Toxic | 69.9 | 57.5 |
| O=C1/C(=C/c2cccc(F)c2)CN(S(=O)(=O)c2ccc([N+](=O)[O-])cc2)C/C1=C\c1cccc(F)c1 | 8.1 | 15.3 | 14.5 | 10.7 | Non-Toxic |  |  |
| O=C1/C(=C/c2cccc(F)c2)CN(S(=O)(=O)c2ccc(C(F)(F)F)cc2)C/C1=C\c1cccc(F)c1 | 2.4 | 4.2 | 13.4 | 18 | Non-Toxic |  |  |
| O=C1/C(=C/c2ccc(F)cc2)CN(S(=O)(=O)c2ccccc2)C/C1=C\c1ccc(F)cc1 | 18.8 | 9.1 | 7.7 | 18.8 | Non-Toxic |  |  |
| COc1cccc2c1C(=O)c1c(O)c3c(c(O)c1C2=O)C[C@@](O)(C(=O)CO)C[C@@H]3O[C@H]1C[C@H](N)[C@H](O)[C@H](C)O1 [DOXORUBICIN] | 1 |  | 12.2 | 13.8 |  |  |  |
| Cl.NC1=NC(c2ccc(F)cc2)C2=C(N1)/C(=C/c1ccc(F)cc1)CN(S(=O)(=O)c1ccc(C(F)(F)F)cc1)C2 (centres undefined) | 3.3 | 3.8 | 24.4 | 15.4 | Non-Toxic | 87.5 | 81.7 |
| Cl.NC1=NC(c2ccccc2F)C2=C(N1)/C(=C/c1ccccc1F)CN(S(=O)(=O)c1ccc(Br)cc1)C2 (centres undefined) | 10.4 | 9.7 | 12.5 | 19.5 | Non-Toxic | 74.4 | 79.6 |
| O=C1/C(=C/c2ccccc2F)CN(S(=O)(=O)c2ccc([N+](=O)[O-])cc2)C/C1=C\c1ccccc1F | 16.5 | 6.2 | 6.6 | 15.5 | Non-Toxic |  |  |

| SMILES | IC50 (HepG2) [µM] | IC50 (SMMC-7721) [µM] | IC50 [1] [µM] | IC50 (L02) [µM] | Activity (RAW264.7 [2]) | inhibition at 5 µM (RAW264.7 [3]) [%] | inhibition at 5 µM (RAW264.7 [4]) [%] |
| --- | --- | --- | --- | --- | --- | --- | --- |
| O=C1/C(=C/c2ccccc2F)CN(S(=O)(=O)c2ccccc2)C/C1=C\c1ccccc1F | 15.9 | 5.7 | 27.2 | 17.6 | Non-Toxic |  |  |
| CC(=O)Nc1ccc(S(=O)(=O)N2C/C(=C\c3ccc(F)cc3)C(=O)/C(=C/c3ccc(F)cc3)C2)cc1 | 7.4 | 9.8 | 15 | 19.4 | Non-Toxic |  |  |
| O=C1/C(=C/c2ccc(F)cc2)CN(S(=O)(=O)c2ccc(Cl)cc2)C/C1=C\c1ccc(F)cc1 | 4.5 | 7 | 17.7 | 15.5 | Non-Toxic |  |  |
| N#Cc1ccc(S(=O)(=O)N2C/C(=C\c3ccc(F)cc3)C(=O)/C(=C/c3ccc(F)cc3)C2)cc1 | 9.8 | 15 | 14.6 | 14.7 | Non-Toxic |  |  |
| O=C1/C(=C/c2ccccc2F)CN(S(=O)(=O)c2ccc(Cl)cc2)C/C1=C\c1ccccc1F | 10.9 | 4.5 | 9.6 | 14.1 | Non-Toxic |  |  |
| O=C1/C(=C/c2ccccc2F)CN(S(=O)(=O)c2ccc(C(F)(F)F)cc2)C/C1=C\c1ccccc1F | 4.9 | 5.2 | 15.3 | 16.2 | Non-Toxic |  |  |
| O=C1/C(=C/c2ccc(F)cc2)CN(S(=O)(=O)c2ccc(C(F)(F)F)cc2)C/C1=C\c1ccc(F)cc1 | 3.2 | 4.4 | 16.1 | 13.5 | Non-Toxic |  |  |
| CC(=O)Nc1ccc(S(=O)(=O)N2C/C(=C\c3cccc(F)c3)C(=O)/C(=C/c3cccc(F)c3)C2)cc1 | 11.1 | 10.3 | 17 | 17.5 | Non-Toxic |  |  |
| O=C1/C(=C/c2cccc(F)c2)CN(S(=O)(=O)c2ccccc2)C/C1=C\c1cccc(F)c1 | 3.4 | 12.9 | 17.1 | 16.2 | Non-Toxic |  |  |
| N#Cc1ccc(S(=O)(=O)N2C/C(=C\c3ccccc3F)C(=O)/C(=C/c3ccccc3F)C2)cc1 | 16.5 | 14.6 | 13.6 | 11 | Non-Toxic |  |  |
| O=C1/C(=C/c2ccc(F)cc2)CN(S(=O)(=O)c2ccc([N+](=O)[O-])cc2)C/C1=C\c1ccc(F)cc1 | 5.4 | 5 | 7.8 | 16.2 | Non-Toxic |  |  |
| CC(=O)Nc1ccc(S(=O)(=O)N2C/C(=C\c3ccccc3F)C(=O)/C(=C/c3ccccc3F)C2)cc1 | 5.2 |  | 13.6 |  | Non-Toxic |  |  |
| O=C1/C(=C/c2cccc(F)c2)CN(S(=O)(=O)c2ccc(F)cc2)C/C1=C\c1cccc(F)c1 | 5 | 13.5 | 15.4 | 21.9 | Non-Toxic |  |  |
| O=C1/C(=C/c2ccccc2F)CN(S(=O)(=O)c2ccc(Br)cc2)C/C1=C\c1ccccc1F | 13.7 | 5.2 | 14 | 16.2 | Non-Toxic |  |  |
| Cc1ccc(S(=O)(=O)N2C/C(=C\c3ccccc3F)C(=O)/C(=C/c3ccccc3F)C2)cc1 | 14.2 | 4.1 | 7.9 | 16.7 | Non-Toxic |  |  |
| N#Cc1ccc(S(=O)(=O)N2C/C(=C\c3cccc(F)c3)C(=O)/C(=C/c3cccc(F)c3)C2)cc1 | 2.6 | 4.5 | 7.5 | 15.5 | Non-Toxic |  |  |
| O=C1/C(=C/c2cccc(F)c2)CN(S(=O)(=O)c2ccc(Br)cc2)C/C1=C\c1cccc(F)c1 | 7.7 | 11.7 | 16.5 | 15.8 | Non-Toxic |  |  |
| O=C1/C(=C/c2cccc(F)c2)CN(S(=O)(=O)c2ccc(Cl)cc2)C/C1=C\c1cccc(F)c1 | 13.1 | 7.8 | 10.8 | 15.7 | Non-Toxic |  |  |
